Screening results as filed in PubChem.
L major viab: Leishmania major promastigote growth inhibition, primary screen; Leishmania major promastigotes, resazurin fluorescence viability; inhibition, % at 10 µM; hit rate 9% among 200,000; AID 1063, 2008; in the data active means inhibition above about 50%;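 further: promastigotes grown with compound for 44 hours at 28 °C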
PMI act: activators of human PMI, primary screen, biochemical, fluorescence intensity, near-Km mannose 6-phosphate. Mannose-6-phosphate isomerase (Homo sapiens), P34949. purified human PMI, coupled resazurin fluorescence, 20 min; stronger effect = higher value; 1 = vehicle control, 0 substrate-free wells. activation factor at 20 µM. hit rate 0.005% among 190,000;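 active means activation factor of 2 or more at 20 µM, relative to plate controls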
Target sequence (P34949 whole entry, looked up): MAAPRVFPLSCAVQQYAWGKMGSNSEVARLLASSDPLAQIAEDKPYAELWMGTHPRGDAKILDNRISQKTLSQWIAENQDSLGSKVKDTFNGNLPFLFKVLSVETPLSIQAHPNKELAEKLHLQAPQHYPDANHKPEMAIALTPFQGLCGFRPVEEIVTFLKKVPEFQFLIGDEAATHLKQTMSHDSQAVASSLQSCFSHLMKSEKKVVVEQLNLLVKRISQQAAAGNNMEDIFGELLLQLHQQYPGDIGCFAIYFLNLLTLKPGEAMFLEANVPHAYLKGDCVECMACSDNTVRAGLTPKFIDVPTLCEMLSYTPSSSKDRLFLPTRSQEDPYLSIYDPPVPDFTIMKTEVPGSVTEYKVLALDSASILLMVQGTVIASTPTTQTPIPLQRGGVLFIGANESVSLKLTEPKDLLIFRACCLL
WT yeast gro inh: growth inhibition of WT strain, primary screen, mitochondrial fusion inhibitor project, WT and mutant strains, chemical genetic | inhibition, % at 10 µM | hit rate 2.1% among 190,000 | mitochondrial fusion phenotypic screen; in the data active means inhibition above about 58%; tested in S. cerevisiae
PMI act hi M6P: human PMI activators, high substrate, primary screen, biochemical, fluorescence intensity, near-saturating mannose 6-phosphate | Mannose-6-phosphate isomerase (Homo sapiens), P34949 | coupled PMI enzyme assay, resazurin fluorescence, 20 min; stronger effect = higher value; 1 = untreated enzyme, 0 = substrate-free blank | activation factor at 20 µM | hit rate 0.34% among 190,000 | AID 1216, 2008;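 active means activation factor of 2 or more at 20 µM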
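Technique: Diaphorase-driven resazurin-to-resorufin fluorescence, excitation 544, emission 590 nm | Assay system: Human PMI in coupled enzyme assay | Times: Enzyme reaction with compound 20 min at room temperature | Medium: HEPES-buffered pH 7.4 with magnesium and detergent | Reagent: Mannose-6-phosphate 1.0 mM (near-saturating) plus 0.22 mM NADP+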
Diaphorase act: compounds boosting diaphorase resazurin reduction – biochemical, uHTS, resorufin fluorescence, counter-screen for diaphorase-coupled primary assays, primary screen | hit rate 0.005% among 190,000 | activation factor at 20 µM | Diaphorase/resazurin coupled assay, 16 min; stronger effect = higher value; 1 = vehicle wells, 0 = NADH-free wells;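 active means diaphorase activity raised at least twofold by the compound at 20 µM; inactive means activation factor below 2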
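System – purified diaphorase enzyme from Clostridium kluyveri · Input – enzyme 0.07 U/mL final · Also added – final NADH 0.114 mM, resazurin 0.1 mM · Measured by – fluorescence of resorufin, 544 nm excitation, 590 nm emission · Timing – 16 min enzyme reaction, ambient temperature · Measure – resorufin increase flagging diaphorase activators or reducers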
Starred values were filed as active, the others as inactive; · = not tested or not shown. In the library only some 10% were active in any assay of this set; here they are far more common.

SMILES	L major viab	PMI act	WT yeast gro inh	PMI act hi M6P	Diaphorase act
Cc1ccc(C(=O)N(CCCN(C)C)c2nc3ccc(Cl)cc3s2)cc1C	81.7*	1.2	89.5*	1.1	1.2
CC(C)n1c(N2CCN(CC(=O)Nc3ccc4c(c3)OCCO4)CC2)nc2ccccc21	51.1*	1.1	-12.5	1	0.9
CCOC(=O)N1CCC(N2Cc3cccc(C(=O)NCc4ccc(OC)cc4)c3C2=O)CC1	70.0*	1	1.3	1	0.9
Cc1ccc(NC(=O)C(=O)NCCOc2ccc(Cl)cc2)c(C)c1	-9.0	0.9	-1.9	1.1	0.9
Cc1oc2c(CN3CCOCC3)c(O)ccc2c(=O)c1-c1ccc(Br)cc1	98.6*	0.9	9.3	0.8	0.8
O=C(/C=C/Nc1ccccc1)c1ccccc1	-6.6	1	-4.8	1	1
Cc1ccc(NC(=O)c2ccc3c(c2)C(=O)N(Cc2cccnc2)C3=O)c(C)c1	-5.6	1	14.4	1	1
COc1cccc(/C=N/NC(=O)c2ccc(CN3c4cccc5cccc(c45)S3(=O)=O)cc2)c1	82.1*	1	-11.1	1	0.9
CCOc1ccc(-n2c(SCC(=O)Nc3cc(OC)c([N+](=O)[O-])cc3C)nc3ccccc32)cc1	97.7*	1	-9.0	1	0.9
Cc1ncoc1C(=O)N1CCCC(C(=O)c2ccc(-c3ccccc3)cc2)C1 (stereo not drawn)	-6.8	1	68.3*	1.1	0.9
COc1ccc(OC)c(-c2csc(N3CCC(c4ccccc4)CC3)n2)c1	-4.9	0.9	3.1	0.9	1
COc1ccc(OC)c(NC(=O)c2cccc(S(=O)(=O)N(Cc3ccccc3)c3ccccc3OC)c2)c1	96.4*	0.8	10.7	0.9	0.8
Cc1onc(-c2c(Cl)cccc2Cl)c1C(=O)N1CCN(c2ccccc2)CC1	95.6*	0.9	24.8	1	0.8
COc1ccc(NS(=O)(=O)c2ccc(C(=O)N3CCN(Cc4ccccc4)CC3)cc2)cc1	23.8	1.1	-5.9	1.1	1
CCOC(=O)C1CCCN(C(=O)CN2C(=O)/C(=C/c3ccc(OC)cc3)Oc3ccccc32)C1 (stereo not drawn)	73.6*	0.8	59.4*	0.9	0.9
Cc1cc2nc(C3CCN(CC4COc5ccccc5O4)CC3)[nH]c2cc1C (stereo not drawn)	90.7*	0.9	39.9	0.8	0.9
CCCN1CCN(C(=S)Nc2ccc3nc(N4CCN(CC)CC4)cc(C)c3c2)CC1	36.5	0.9	14.2	0.7	1.1
CCOC(=O)c1c(NC(=O)c2ccc(Cl)cc2)csc1C	-4.0	1	3.4	1	0.9
COc1ccc(C(=O)N/N=C/c2sc3ccccc3c2O)cc1	76.7*	0.9	-8.4	0.9	0.8
OC1CCCN(Cc2ccc3c(c2)Cc2ccccc2-3)C1 (stereo not drawn)	72.8*	1	15.0	1.1	1
S=c1[nH]ncn1/N=C/c1ccccn1	-6.8	0.9	-1.1	1	0.7
CC1=C(CC/C(C)=N/NC(N)=S)C(C)(C)CCC1	100.0*	0.9	57.8	1	1
CC(C)CC1NC(=S)N(C2CCCCC2)C1=O (stereo not drawn)	2.5	1.1	-0.3	1	0.9
CCn1nnnc1SCC(=O)N1c2ccccc2CCc2ccccc21	53.3*	0.9	6.0	0.9	1
Clc1ccc(-c2cn3c(n2)-c2ccccc2C3)cc1Cl	33.7	0.9	15.2	1	0.9
SMILES	L major viab	PMI act	WT yeast gro inh	PMI act hi M6P	Diaphorase act
CCOc1ccc(/C=N/NC(=O)CNC(=O)c2ccc(S(=O)(=O)N3CCOCC3)cc2)cc1	7.0	1	-12.5	1	0.9
CN(C)c1ccc(N/C=C/C(=O)c2ccccc2)cc1	100.3*	0.6	-11.6	0.6	0.7
S=C(NCc1ccccc1)NN1CCOCC1	-2.0	1	-5.8	1	0.9
O=C1C(=O)N(Cc2ccccc2)C(=O)N1CCOc1ccccc1	-0.7	0.9	0.5	1	0.9
O=C(COC(=O)CNS(=O)(=O)c1cccc(Br)c1)NC(=O)Nc1ccc2c(c1)OCCO2	-2.5	0.9	-11.6	0.9	0.8
Cc1sc(NC(=O)C2CCCC2)c(C#N)c1C	-8.3	0.8	-7.2	1	1
COCCN(C(=O)Nc1ccccc1)C(C)c1cccnc1 (stereo not drawn)	8.7	1	4.8	1	0.9
COc1cc(C)c(Cl)cc1S(=O)(=O)NCCN1CCOCC1	-2.5	1.1	13.5	1.1	1
Fc1ccc(NC(=S)Nc2ccc(Cl)cc2)cc1	63.0*	1.1	15.9	1.1	1.2
CC1=CC(C)(C)Nc2ccc(OC(=O)CN3C(=O)c4ccccc4C3=O)cc21	100.5*	0.8	-2.0	0.7	0.8
CC[n+]1c(/C=C(\C)SC)sc2ccccc21	65.0*	1.5	1.9	2*	1
Cc1ccc2nc(N3CCN(c4cccc(C)c4C)CC3)c3nnnn3c2c1	-2.8	1	4.7	1.1	1
O=C(NC(N1CCOCC1)C(Cl)(Cl)Cl)c1ccccc1Cl (stereo not drawn)	1.1	1	-3.7	1	0.9
CCN(CC)S(=O)(=O)c1ccc(NC(=O)CC(NC(C)=O)c2ccccc2)cc1 (stereo not drawn)	0.4	1	-6.2	1	0.9
Cc1cccc(Oc2ccc(Cl)cc2N)c1	-1.4	1.1	16.0	1.2	0.8
Cc1ccnc(NC(=O)C2CCN(S(=O)(=O)c3cccc4nsnc34)CC2)c1	9.8	0.9	0.6	0.9	0.9
COc1ccc2[nH]cc(CCn3ccc(O)c(C/C=C/c4ccccc4)c3=O)c2c1	100.0*	0.8	-4.4	0.8	0.7
COc1ccc(CNCC(O)COCc2cccs2)cc1 (stereo not drawn)	88.2*	1	-8.0	1	0.9
CCOc1ccc(C(Nc2ccc(C)cc2)P2(=O)OCCC(C)O2)cc1 (stereo not drawn)	-0.2	1	7.4	1	1
Cc1cccc(N(Cc2cc3ccccc3[nH]c2=O)S(=O)(=O)c2ccccc2)c1	-1.7	1	-8.9	1	1
OC(CNc1ccccc1)Cn1ccc2ccccc21 (stereo not drawn)	0.7	0.9	2.2	0.9	0.7
O=S(=O)(Nc1nc(-c2sccc2Cl)cs1)c1cc(Cl)ccc1Cl	-9.4	0.6	-20.3	1.2	0.8
COc1ccc(/C=C/C(=O)NCCc2ccc(S(N)(=O)=O)cc2)cc1	62.1*	1.1	-0.1	1.1	1
O=C(O)C/C=C(\NC(=O)OCc1ccccc1)C(=O)OCc1ccccc1	4.7	1.9	14.8	2.6*	0.9
COc1cc(/C=N/NC(=O)c2cccnc2)ccc1OCC(=O)Nc1ccccc1Cl	-4.5	1.1	7.8	1.1	1
CCOC(=O)C1=C(C)NC(SCC(=O)Nc2cc(C)on2)=C(C#N)C1c1cccs1 (stereo not drawn)	59.9*	0.9	4.5	1	0.8
